Laboratory results as given in ChEMBL document CHEMBL1145132, “N-hydroxy-3-phenyl-2-propenamides as novel inhibitors of human histone deacetylase with in vivo antitumor activity: discovery of (2E)-N-hydroxy-3-[4-[[(2-hydroxyethyl)[2-(1H-indol-3-yl)ethyl]amino]methyl]phenyl]-2-propenamide (NVP-LAQ824)” (J Med Chem, 2003).
pIC50: −log10 of the molar value. Where “and” joins values, the source holds several entries; their conditions need not be identical. Identical values can stand only once.

Tests used:
[1] = system: NCI-H1299; experiment: Inhibitory activity against H1299 human lung carcinoma cell growth; assay type: functional, cell-based
[2] = system: HCT-116; experiment: Inhibitory activity against HCT116 human colon cell growth; assay type: functional, cell-based
[3] = biological target: Histone deacetylase; experiment: Inhibitory activity against histone deacetylase (HDAC) enzyme obtained from H1299 human lung carcinoma cell lysates
[4] = system: Mus musculus; experiment: Compound was tested in vivo for efficacy in athymic mice bearing HCT116 subcutaneous tumor xenografts at a dose of 40 mg/kg and change in the body weight of the mouse was evaluated; assay type: functional
Method in brief: (§1)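 Female outbred athymic nu/nu mice, ≈10⁶ HCT116 cells injected sc in right axillary region under anesthesia; treatment began when tumors ≈100 mm³ (day 13 post-implant), groups of eight balanced on tumor volume. Compound given iv as lactate salt in 10% DMSO/D5W, qd 5×/week for 15 doses. Individual body weights recorded once weekly; % change from start reported.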

[5] = system: Mus musculus; experiment: Compound was tested in vivo for maximum tolerated dose (MTD) that resulted in no deaths when administered intravenously for five days; assay type: functional
Method in brief: (§2)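 Athymic mice, four per group, dosed iv once daily for five consecutive days, up to a maximum of 200 mg/kg/day. Compound given as the lactate salt in 10% DMSO in 5% dextrose/water (final DMSO 10%). MTD taken as the highest dose that caused no deaths.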

[6] = system: Mus musculus; experiment: Ratio of the change in tumor volume of treated animals to the change in tumor volume of control animals at a dose of 40 mg/kg; assay type: functional
Method in brief: (§3)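 HCT116 sc xenografts (≈10⁶ cells) in female athymic nude mice, eight per group, treated from ≈100 mm³ tumors with iv lactate salt in 10% DMSO/D5W qd 5×/week for 10 or 15 doses. Tumors measured weekly; % T/C = change in treated tumor volume over change in vehicle-control tumor volume; one-tailed Student's t-test.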

[7] = system: Mus musculus; experiment: Compound was tested for efficacy in athymic mice bearing HCT116 subcutaneous tumor xenografts at a dose of 100 mg/kg and change in the body weight of the mouse was evaluated; assay type: functional; method in brief: as §1
[8] = system: Mus musculus; experiment: Compound was tested in vivo for efficacy in athymic mice bearing HCT116 subcutaneous tumor xenografts at a dose of 100 mg/kg and change in the body weight of the mouse was evaluated; assay type: functional; settings: route intravenous; method in brief: as §1
[9] = system: Mus musculus; experiment: Compound was tested in vivo for efficacy in athymic mice bearing HCT116 subcutaneous tumor xenografts at a dose of 25 mg/kg and change in the body weight of the mouse was evaluated; assay type: functional
[10] = system: Mus musculus; experiment: Compound was tested in vivo for efficacy in athymic mice bearing HCT116 subcutaneous tumor xenografts at a dose of 50 mg/kg and change in the body weight of the mouse was evaluated; assay type: functional; settings: route intravenous; method in brief: as §1
[11] = system: Mus musculus; experiment: Compound was tested in vivo for efficacy in A549 human lung carcinoma xenograft model at a dose of 10 mg/kg and change in the body weight of the mouse was evaluated; assay type: functional
Method in brief: (§4)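 Female outbred athymic nu/nu mice, ≈10⁷ A549 cells injected sc in right axillary region; treatment began ≈20 days post-implant at tumors ≈100 mm³, eight mice per group balanced on tumor volume. Dosing iv as lactate salt in 10% DMSO/D5W, qd 5×/week for 15 doses. Body weights recorded once weekly; % change reported.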

[12] = system: Mus musculus; experiment: Compound was tested in vivo for efficacy in A549 human lung carcinoma xenograft model at a dose of 100 mg/kg and change in the body weight of the mouse was evaluated; assay type: functional; method in brief: as §4
[13] = system: Mus musculus; experiment: Compound was tested in vivo for efficacy in A549 human lung carcinoma xenograft model at a dose of 25 mg/kg and change in the body weight of the mouse was evaluated; assay type: functional; method in brief: as §4
[14] = system: Mus musculus; experiment: Compound was tested in vivo for efficacy in A549 human lung carcinoma xenograft model at a dose of 50 mg/kg and change in the body weight of the mouse was evaluated; assay type: functional; method in brief: as §4
[15] = system: Mus musculus; experiment: Compound was tested in vivo for efficacy in athymic mice bearing HCT116 subcutaneous tumor xenografts at a dose of 10 mg/kg and change in the body weight of the mouse was evaluated; assay type: functional; settings: route intravenous; method in brief: as §1
[16] = system: Mus musculus; experiment: Ratio of the change in tumor volume of treated animals to the change in tumor volume of control animals at a dose of 50 mg/kg (A549 human lung carcinoma xenograft study); assay type: functional
Method in brief: (§5)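 A549 sc xenografts (≈10⁷ cells) in female athymic nude mice, eight per group, dosed from ≈100 mm³ tumors (day 20) iv as lactate salt in 10% DMSO/D5W qd 5×/week for 15 doses. Weekly tumor measurement; % T/C = treated over vehicle-control change in tumor volume; one-tailed Student's t-test.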

[17] = system: Mus musculus; experiment: Compound was tested for maximum tolerated dose (MTD) that resulted in no deaths when administered intravenously for five days; assay type: functional; method in brief: as §2
[18] = system: Mus musculus; experiment: Ratio of the change in tumor volume of treated animals to the change in tumor volume of control animals at a dose of 10 mg/kg; assay type: functional; method in brief: as §3
[19] = system: Mus musculus; experiment: Ratio of the change in tumor volume of treated animals to the change in tumor volume of control animals at a dose of 10 mg/kg (A549 human lung carcinoma xenograft study); assay type: functional; method in brief: as §5
[20] = system: Mus musculus; experiment: Ratio of the change in tumor volume of treated animals to the change in tumor volume of control animals at a dose of 100 mg/kg; assay type: functional; settings: 100 mg/kg; method in brief: as §3
[21] = system: Mus musculus; experiment: Ratio of the change in tumor volume of treated animals to the change in tumor volume of control animals at a dose of 100 mg/kg (A549 human lung carcinoma xenograft study); assay type: functional; method in brief: as §5
[22] = system: Mus musculus; experiment: Ratio of the change in tumor volume of treated animals to the change in tumor volume of control animals at a dose of 25 mg/kg; assay type: functional; method in brief: as §3
[23] = system: Mus musculus; experiment: Ratio of the change in tumor volume of treated animals to the change in tumor volume of control animals at a dose of 25 mg/kg (A549 human lung carcinoma xenograft study); assay type: functional; method in brief: as §5
[24] = system: Mus musculus; experiment: Ratio of the change in tumor volume of treated animals to the change in tumor volume of control animals at a dose of 50 mg/kg; assay type: functional; method in brief: as §3

With `O=C(/C=C/c1ccc(CN(CCc2c[nH]c3ccccc23)C2CCOCC2)cc1)NO` as the compound, how does the pIC50 [1] read?
The pIC50 was 7.40.

And the pIC50 [2]?
Its pIC50 is 8.22.

And the IC50 [3]?
The IC50 was 10 nM.

What about the Body weight change [4] of the same compound?
Its Body weight change is 0.1%.

And the MTD [5]?
Its MTD is 40 mg/kg.

And the T/C [6]?
Its T/C is 32%.

With `O=C(/C=C/c1ccc(CN(CCO)CCc2c[nH]c3ccccc23)cc1)NO` [DACINOSTAT] as the compound, how does the pIC50 [1] read?
The pIC50 was 6.82.

And the pIC50 [2]?
The pIC50 was 8.00.

And the Body weight change [7]?
The Body weight change was -0.9%.

And the Body weight change [8]?
Its Body weight change is 1.4%.

What about the Body weight change [9] of the same compound?
The Body weight change was 0%.

What about the Body weight change [10] of the same compound?
Its Body weight change is 2.3%.

And the Body weight change [11]?
Its Body weight change is 1.3%.

And the Body weight change [12]?
Its Body weight change is 0.4%.

What about the Body weight change [13] of the same compound?
Its Body weight change is -0.9%.

And the Body weight change [14]?
Its Body weight change is -0.4%.

And the Body weight change [15]?
The Body weight change was 2.7%.

And the T/C [16]?
Its T/C is 15%.

And the MTD [17]?
The MTD was >200 mg/kg.

What about the T/C [18] of the same compound?
The T/C was 55%.

What about the T/C [19] of the same compound?
The T/C was 32%.

What about the T/C [20] of the same compound?
The T/C was 12% and 20%.

And the T/C [21]?
Its T/C is 7%.

And the T/C [22]?
Its T/C is 38%.

And the T/C [23]?
The T/C was 20%.

What about the T/C [24] of the same compound?
Its T/C is 27%.
